One series concerns Vero 76. Kind of series: Cytotoxicity against African green monkey Vero 76 assessed as reduction in cell viability measured after 72 hrs. The format is cell-based. To be noted: chlorocebus sabaeus, vero 76, 72 h. In outline: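 Uninfected Vero 76 cells were exposed to compound, and viability was assessed 72 h post-treatment.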
The test system of series [1] is Venezuelan equine encephalitis virus. Kind of series: Antiviral activity against Venezuelan equine encephalitis virus infected in African green monkey Vero 76 cells assessed as virus induced cytopathic effect measured after 48 hrs. Type of series: functional, organism-based. To be noted: Vero 76, 48 h.
Series [2] shares this test system. Kind of series: Antiviral activity against Venezuelan equine encephalitis virus co-culture with brain Primary neuron cells HNC001 as reduction on virus titre at 5 uM in Vero 76 cells measured after 18 hrs by TCID50-MTT assay. The format is functional, organism-based. (Tetrazolium assays rely on reduction of a dye to a coloured formazan, in cell work by metabolically active cells.)

Series [3] concerns Eastern equine encephalitis virus. Kind of series: Antiviral activity against Eastern equine encephalitis virus co-culture with brain Primary neuron cells HNC001 as reduction on virus titre at 5 uM in Vero 76 cells measured after 18 hrs by TCID50-MTT assay. Type of series: functional, organism-based.
Series [4] can be described thus: Aqueous solubility of compound at pH 7.4 measured after 1460 min by HPLC analysis. The format is physicochemical. To be noted: buffer. In outline: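 Kinetic solubility was measured in aqueous PBS buffer at pH 7.4.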
The nature of series [5]: Metabolic stability in CD-1 mouse liver microsomes assessed as half life measured at 60 mins in presence of NADPH by LC-MS/MS analysis. The format is ADME, Microsome. Conditions: 1 h. The gist of the method:
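Half-life was determined from stability in CD-1 mouse liver microsomes.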
Background: Liver microsomes are a subcellular fraction often used to study metabolism.

Series [6] relates to Venezuelan equine encephalitis virus. Kind of series: Antiviral activity against Venezuelan equine encephalitis virus infected in African green monkey Vero 76 cells assessed as reduction on virus yield at 5 uM after 18 hrs of post infection. The format is functional.
Series [7] has as its system Eastern equine encephalitis virus. Kind of series: Antiviral activity against eastern equine encephalitis virus infected in African green monkey Vero 76 cells assessed as reduction on virus yield at 5 uM after 18 hrs of post infection. The format is functional.
Series [8] shares this test system. Kind of series: Antiviral activity against eastern equine encephalitis virus infected in African green monkey Vero 76 cells assessed as virus induced cytopathic effect measured after 48 hrs. The format is functional, organism-based. Conditions: Vero 76, 48 h. In general terms: Cytopathic effects are the visible damage that an infection or toxin causes in cultured cells.

In series [9] the test system is Venezuelan equine encephalitis virus. Kind of series: Antiviral activity against Venezuelan equine encephalitis virus co-culture with brain Primary neuron cells HNC001 as reduction on virus titre at 1 uM in Vero 76 cells measured after 18 hrs by TCID50-MTT assay. The format is functional, organism-based.
For series [10], the system named is Eastern equine encephalitis virus. Kind of series: Antiviral activity against Eastern equine encephalitis virus co-culture with brain Primary neuron cells HNC001 as reduction on virus titre at 1 uM in Vero 76 cells measured after 18 hrs by TCID50-MTT assay. Type of series: functional, organism-based.

Each structure is given as a SMILES string. pEC50: −log10 of the molar value. In brackets after ≈: the same amount, converted by molar mass. Activity calls are given as the source filed them. No cut-off for these calls is given here.

A word on the CC50: it is the concentration that lowers cell viability or growth by half. By pEC50 is commonly meant the negative decadic logarithm of the EC50, by convention in mol/L. As usually defined, the kinetic solubility is the concentration staying in solution when a stock, usually in DMSO, is diluted into the medium. In the case of `COc1ccc(N2C(=O)c3cc([N+](=O)[O-])ccc3N=C3C2N(C)CCN3C)cc1F` (configuration not stated), the CC50 with Vero 76 was above 30 µM. In addition, the negative-log EC50 (pEC50) in [1] is 7.32. The result in series [2] and in series [3] was Active. In addition, in [4], the kinetic solubility at 24.33 h amounted to 0.5 µM (≈ 0.207 µg/mL). In series [5], the t1/2 came out at 10 min. Also, the Activity in series [6] worked out at 3.7; in series [7], 7.7.
Consider `COc1ccc(N2C(=O)c3cc([N+](=O)[O-])ccc3N=C3C2N(C)CCN3C)cc1` (configuration not stated), for which the CC50 with Vero 76 was above 30 µM. Moreover, the pEC50 in [8] was 7.48. Besides, the result in [2] and in [3] was Active. In [4], the kinetic solubility at 24.33 h was 0.7 µM (≈ 0.277 µg/mL). For the same compound, in series [5], the t1/2 is 10 min. In addition, the Activity in series [6] was 5.5; in [7], 7.9.
With `COc1ccc(N2C(=O)c3cc(C#N)cc(-c4ccc(C)nc4)c3N=C3[C@H]2N(C)CCN3C)cc1F`, the negative-log EC50 (pEC50) was 6.30 in [1] and 6.52 in series [8]. The outcome in series [2] and in series [3] was Active. In addition, the result in series [9] and in series [10] was inactive. Further, the Activity in series [6] is 6.1; in series [7] it was 5.2.
With `CN1CCN(C)C2C1=Nc1ccc(C#N)cc1C(=O)N2c1ccccc1` (configuration not stated), in the series with Vero 76, the CC50 is above 30 µM. In addition, the figures for the pEC50 in [1] and in series [8] were 5.15 and 5.36, respectively.
As to `COc1ccc(N2C(=O)c3cc(C#N)cc(-c4ccc(C)nc4)c3N=C3C2N(C)CCN3C)cc1F` (racemic), the CC50 in the series on Vero 76 stood at 23.3 µM. Moreover, the pEC50 is 6.62 in series [1] and 6.80 in series [8]. Moreover, the result in [2] and in series [3] was Active. Further, the outcome in series [9] and in series [10] was inactive. The compound also gave a kinetic solubility at 24.33 h in series [4] of 2 µM (≈ 0.969 µg/mL). Also, the t1/2 in series [5] turned out to be 45 min. Further, the Activity is recorded as 5.2 in [6] and 6.9 in series [7].
As for `COc1ccc(N2C(=O)c3cc(C#N)cc(N4CCOCC4)c3N=C3C2N(C)CCN3C)cc1F` (configuration not stated), the CC50 in the series on Vero 76 was above 30 µM. In addition, the negative-log EC50 (pEC50) in series [1] is 5.60; in [8], 5.72. The figures for the Activity in [6] and in series [7] were 2.5 and 4, respectively.
For `CN1CCN(C)C2C1=Nc1ccc([N+](=O)[O-])cc1C(=O)N2c1ccc(F)cc1` (configuration not stated) the same measures were above 30 µM, 6.82, 6.96, 2.9 and 6.1.
Consider `COc1ccc(N2C(=O)c3cc(C#N)cc(Br)c3N=C3C2N(C)CCN3C)cc1F` (configuration not stated), for which the CC50 in the series with Vero 76 is above 30 µM. Further, the negative logarithm of the EC50 (pEC50) in series [1] was 5.39; in series [8], 5.49.
Turning to `COc1ccc(N2C(=O)c3cc(C#N)cc(-c4ccc(C)nc4)c3N=C3[C@@H]2N(C)CCN3C)cc1F`, the CC50 in the series on Vero 76 was above 30 µM. Besides, the pEC50 is 6.48 in series [1] and 6.59 in [8]. Further, the outcome in [2] and in series [3] was Active. In addition, the result in series [9] and in [10] was inactive. For the same compound, the Activity was found to be 2.7 in [6] and 5.9 in series [7].
As for `COc1ccc(N2C(=O)c3cc(C#N)ccc3N=C3C2N(C)CCN3C)cc1` (configuration not stated), the CC50 in the series on Vero 76 is above 30 µM. For the same compound, the negative logarithm of the EC50 (pEC50) in [1] was 5.38; in [8] it was 5.60.
For `COc1ccc(N2C(=O)c3cc([N+](=O)[O-])ccc3N=C3C2N(Cc2ccccc2)CCN3Cc2ccccc2)cc1` (configuration not stated) the same measures were above 30 µM, 4.70 and 4.86.
For the compound `CN1CCN(C)C2C1=Nc1cc([N+](=O)[O-])ccc1C(=O)N2c1ccccc1` (configuration not stated), the CC50 with Vero 76 is above 30 µM. The pEC50 in series [1] and in series [8] was below 4.52 throughout.
Take `COc1ccc(N2C(=O)c3cc([N+](=O)[O-])ccc3N=C3C2N(C2CCCCC2)CCN3C)cc1` (configuration not stated): in the series on Vero 76, the CC50 is above 30 µM. In addition, the results for the pEC50 in [1] and in [8] were 5.15 and 5.21, respectively.
In the case of `COc1cccc(N2C(=O)c3cc([N+](=O)[O-])ccc3N=C3C2N(C)CCN3C)c1` (configuration not stated), the CC50 in the series with Vero 76 is above 30 µM. The pEC50 in [1] was 6.28; in [8], 6.30. The Activity is given as 2.4 in series [6] and 5.7 in series [7].
Turning to `COc1ccc(N2C(=O)c3cc([N+](=O)[O-])ccc3N=C3[C@@H]2N(C)[C@@H]2CCCC[C@H]2N3C)cc1`, the CC50 in the series on Vero 76 was above 30 µM. The pEC50 is 5.33 in [1] and 5.35 in series [8].
With `COc1ccc(N2C(=O)c3cc([N+](=O)[O-])ccc3N=C3C2N(Cc2ccccc2)CCN3C)cc1` (configuration not stated), the cytotoxic concentration (CC50) with Vero 76 was above 30 µM. Also, the pEC50 in series [1] is 5.52; in [8], 5.49.
Turning to `CN1CCN(C)C2C1=Nc1ccc([N+](=O)[O-])cc1C(=O)N2c1ccccc1` (configuration not stated), the cytotoxic concentration (CC50) with Vero 76 was above 30 µM. Also, the pEC50 in series [1] was 6.92. The results for the Activity in [6] and in series [7] were 2.6 and 5.7, respectively.
Turning to `COc1ccc(N2C(=O)c3cc([N+](=O)[O-])ccc3N=C3[C@H]2N(C)[C@H]2CCCC[C@@H]2N3C)cc1`, the pEC50 in series [1] is 5.25; in series [8], 5.42.
Regarding `CN1CCN(C)C2C1=Nc1ccc(F)cc1C(=O)N2c1ccccc1` (configuration not stated), the CC50 in the series with Vero 76 is above 30 µM. Moreover, the pEC50 in series [1] and in [8] was below 4.52 each time.
